# Laboratory results reported in ChEMBL document CHEMBL4699573, “Design, Synthesis, and Pharmacological Evaluation of Analogues Derived from the PLEV Tetrapeptide as Protein-Protein Interaction Modulators of Voltage-Gated Sodium Channel 1.6” (J Med Chem, 2020).
# Activity calls are given as the source filed them. The calls are words filed in the database; no cut-off is given here. Residues, ends and D or L forms follow the SMILES beside them. *: point of attachment. Adamantane1carbonyl = O=C(C12CC3CC(CC(C3)C1)C2)*; Morpholide = C1CN(*)CCO1; Cbz = O=C(OCc1ccccc1)*; NHBn = c1ccc(CN*)cc1; Bz = O=C(c1ccccc1)*; NHCH2CH2OH = OCCN*; X2 = C1O[C@@H]1CO*; OtBu = CC(C)(C)O*; NEt2 = CCN(CC)*; X1 = C#CCO*
# Tests used:
# HEK293 [1] = experiment: Modulation of recombinant human FGF141b (1 to 252 residues)-recombinant human Nav1.6 C-terminal tail (1763 to 1976 residues) protein-protein interaction expressed in HEK293 cells assessed as relative luminescence value at 50 uM measured at 2 mins interval for 20 mins by split-luciferase complementation assay relative to control; type: cell-based; details: time min 2-20
# Procedure, shortened: (§1)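 Double-stable HEK293 line expressing CLuc-FGF14 and CD4-Nav1.6-C-tail-NLuc, kept on G418 and puromycin. Cells seeded for 24 h, then given compound for 1 h in serum-free, phenol red-free DMEM/F12 with a final 0.5% DMSO: 50 μM for screening, 0.25–100 μM over eight concentrations for dose-response; n = 4. D-luciferin added and read every 2 min for 20 min at 37 °C. Peak luminescence expressed as percent of per-plate DMSO mean (n = 32). IC50 from four-parameter nonlinear fit. At least 3 experiments.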
# HEK293 [2] = experiment: Cytotoxicity against HEK293 cells assessed as reduction in cell viability measured after 18 hrs by celltiter-blue assay; details: human, hek293, 18 h
# [3] = Modulation of recombinant human FGF141b (1 to 252 residues)-recombinant human Nav1.6 C-terminal tail (1763 to 1976 residues) protein-protein interaction expressed in HEK293 cells measured at 2 mins interval for 20 mins by split-luciferase complementation assay; type: cell-based; procedure, shortened: as §1
# HEK293 [4] = experiment: Inhibition of full-length Photinus pyralis luciferase transfected in HEK293 cells at 25 uM incubated for 1 hrs by split-luciferase complementation assay; type: cell-based
# Procedure, shortened: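 HEK293 cells transfected with full-length Photinus pyralis luciferase, then treated 1 h with 25 μM compound (n = 4) or 0.5% DMSO (n = 32). Luminescence read after D-luciferin addition, as in the LCA, normalized to per-plate DMSO controls. One-way ANOVA with Dunnett's test.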
# HEK293 [5] = experiment: Modulation of recombinant human FGF141b (1 to 252 residues)-recombinant human Nav1.6 C-terminal tail (1763 to 1976 residues) protein-protein interaction expressed in HEK293 cells measured at 2 mins interval for 20 mins by split-luciferase complementation assay relative to control; type: cell-based; details: filed as modulator, time min 2-20; procedure, shortened: as §1
# [6] = target: T1, Sodium channel protein type 8 subunit alpha (Homo sapiens, UniProt Q9UQD0); experiment: Binding affinity to human recombinant Nav1.6 C-terminal domain expressed in Escherichia coli BL21 assessed as association rate constant by SPR analysis; details: filed as modulator
# Procedure, shortened: (§2)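 Biacore T100 runs with FGF14 (17,896 RU) or Nav1.6 C-tail (6,800 RU) amine-coupled on CM5 at pH 5.5. Compounds at 0.195–200 μM in PBS, 0.005% Tween-20, 2% DMSO; 50 μL/min at 25 °C. 120 s association, 150 s dissociation, DMSO calibration, blank subtraction. Rates from a Langmuir 1:1 fit; KD averages the kinetic and steady-state values. At least duplicate experiments.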
# Target sequence in this assay (Q9UQD0 whole entry, looked up, the tested form may be a part): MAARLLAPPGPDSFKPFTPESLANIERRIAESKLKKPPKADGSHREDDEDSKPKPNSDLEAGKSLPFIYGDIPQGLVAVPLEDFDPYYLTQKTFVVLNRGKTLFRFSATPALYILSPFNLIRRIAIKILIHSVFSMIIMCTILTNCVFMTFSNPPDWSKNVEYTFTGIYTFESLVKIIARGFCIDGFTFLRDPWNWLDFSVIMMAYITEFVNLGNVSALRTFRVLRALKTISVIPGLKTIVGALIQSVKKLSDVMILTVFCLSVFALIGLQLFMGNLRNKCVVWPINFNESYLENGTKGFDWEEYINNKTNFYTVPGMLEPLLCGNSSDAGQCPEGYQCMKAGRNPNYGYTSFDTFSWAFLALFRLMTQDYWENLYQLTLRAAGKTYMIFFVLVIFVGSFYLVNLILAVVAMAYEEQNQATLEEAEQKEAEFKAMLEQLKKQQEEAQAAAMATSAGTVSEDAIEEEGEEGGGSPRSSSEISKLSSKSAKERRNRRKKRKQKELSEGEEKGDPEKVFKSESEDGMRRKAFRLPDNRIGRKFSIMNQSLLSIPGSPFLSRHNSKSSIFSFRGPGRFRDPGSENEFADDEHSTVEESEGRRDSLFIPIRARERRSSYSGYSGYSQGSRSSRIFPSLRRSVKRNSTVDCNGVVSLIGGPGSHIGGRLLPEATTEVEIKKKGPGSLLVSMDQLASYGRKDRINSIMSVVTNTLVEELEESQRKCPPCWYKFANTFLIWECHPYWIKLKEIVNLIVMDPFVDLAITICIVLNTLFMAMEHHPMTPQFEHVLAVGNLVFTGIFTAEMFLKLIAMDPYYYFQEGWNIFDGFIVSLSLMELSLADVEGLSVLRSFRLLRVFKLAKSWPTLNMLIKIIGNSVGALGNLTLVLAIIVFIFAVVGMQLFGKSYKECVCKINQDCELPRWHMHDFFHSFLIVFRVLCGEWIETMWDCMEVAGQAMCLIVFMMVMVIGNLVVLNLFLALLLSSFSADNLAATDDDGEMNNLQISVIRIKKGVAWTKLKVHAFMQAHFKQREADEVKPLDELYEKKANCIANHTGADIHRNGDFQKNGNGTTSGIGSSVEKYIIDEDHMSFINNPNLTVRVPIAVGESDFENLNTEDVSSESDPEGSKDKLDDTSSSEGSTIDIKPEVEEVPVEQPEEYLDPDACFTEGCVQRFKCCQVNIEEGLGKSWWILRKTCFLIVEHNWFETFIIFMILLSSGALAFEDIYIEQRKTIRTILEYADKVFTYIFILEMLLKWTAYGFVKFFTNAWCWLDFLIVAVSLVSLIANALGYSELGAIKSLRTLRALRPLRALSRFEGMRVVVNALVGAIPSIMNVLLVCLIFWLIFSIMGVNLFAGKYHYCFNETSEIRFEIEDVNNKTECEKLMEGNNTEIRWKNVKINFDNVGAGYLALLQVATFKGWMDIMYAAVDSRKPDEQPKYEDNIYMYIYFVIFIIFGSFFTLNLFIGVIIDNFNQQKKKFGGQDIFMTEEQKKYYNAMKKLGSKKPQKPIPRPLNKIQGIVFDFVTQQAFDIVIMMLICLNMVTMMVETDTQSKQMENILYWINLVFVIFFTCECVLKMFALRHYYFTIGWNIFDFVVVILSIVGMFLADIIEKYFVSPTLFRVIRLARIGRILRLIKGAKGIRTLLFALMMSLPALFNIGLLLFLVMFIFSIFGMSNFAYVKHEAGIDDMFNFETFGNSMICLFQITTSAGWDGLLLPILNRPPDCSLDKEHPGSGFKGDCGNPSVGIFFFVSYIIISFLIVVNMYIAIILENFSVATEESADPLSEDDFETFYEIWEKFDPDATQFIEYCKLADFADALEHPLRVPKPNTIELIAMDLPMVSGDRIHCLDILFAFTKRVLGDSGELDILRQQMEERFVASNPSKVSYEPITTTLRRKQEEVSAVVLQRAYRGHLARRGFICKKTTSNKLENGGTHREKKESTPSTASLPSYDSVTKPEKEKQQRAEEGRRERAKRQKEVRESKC
# [7] = target: T1, Sodium channel protein type 8 subunit alpha; experiment: Binding affinity to human recombinant Nav1.6 C-terminal domain expressed in Escherichia coli BL21 assessed as dissociation constant by SPR analysis; procedure, shortened: as §2
# Target sequence in this assay (Q9UQD0 whole entry, the tested form may be a part): as the sequence (Q9UQD0 whole entry, looked up, the tested form may be a part) above
# [8] = target: T2, Fibroblast growth factor 14 (Homo sapiens) (UniProt Q92915); experiment: Binding affinity to human recombinant FGF14 expressed in Escherichia coli BL21 assessed as association rate constant by SPR analysis; details: filed as modulator; procedure, shortened: as §2
# T2 sequence (whole entry): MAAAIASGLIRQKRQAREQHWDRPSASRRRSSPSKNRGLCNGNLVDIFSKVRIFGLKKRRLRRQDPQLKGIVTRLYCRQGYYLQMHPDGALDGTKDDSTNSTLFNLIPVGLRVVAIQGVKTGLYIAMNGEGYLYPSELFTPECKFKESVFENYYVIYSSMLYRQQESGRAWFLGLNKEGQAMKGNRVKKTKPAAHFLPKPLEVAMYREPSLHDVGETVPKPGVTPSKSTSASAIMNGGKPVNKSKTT
# [9] = target: T1, Sodium channel protein type 8 subunit alpha; experiment: Binding affinity to human recombinant Nav1.6 C-terminal domain expressed in Escherichia coli BL21 assessed as dissociation rate constant by SPR analysis; details: filed as modulator; procedure, shortened: as §2
# Target sequence in this assay (Q9UQD0 whole entry, looked up, the tested form may be a part): as the sequence (Q9UQD0 whole entry, looked up, the tested form may be a part) above
# [10] = target: T2, Fibroblast growth factor 14 (Homo sapiens); experiment: Binding affinity to human recombinant FGF14 expressed in Escherichia coli BL21 assessed as dissociation rate constant by SPR analysis; details: filed as modulator; procedure, shortened: as §2
# [11] = target: T3, Fibroblast growth factor 14 (Homo sapiens, UniProt Q92915); experiment: Binding affinity to human recombinant FGF14 expressed in Escherichia coli BL21 assessed as dissociation constant by SPR analysis; procedure, shortened: as §2
# T3 sequence (Q92915 whole entry): T2 sequence (whole entry)
# [12] = target: T1, Sodium channel protein type 8 subunit alpha; experiment: Binding affinity to human recombinant Nav1.6 C-terminal domain expressed in Escherichia coli BL21 assessed as assessed as induction of protein denaturation by measuring change in melting temperature at 10 uM by fluorescent dye based thermal shift assay; details: filed as modulator, dose 50.0 µM
# Target sequence in this assay (Q9UQD0 whole entry, looked up, the tested form may be a part): as the sequence (Q9UQD0 whole entry, looked up, the tested form may be a part) above
# [13] = target: T2, Fibroblast growth factor 14 (Homo sapiens); experiment: Binding affinity to human recombinant FGF14 expressed in Escherichia coli BL21 assessed as assessed as induction of protein denaturation by measuring change in melting temperature at 50 uM by fluorescent dye based thermal shift assay; details: filed as modulator
SMILES,Activity (HEK293 [1]) [%],Activity (HEK293 [2]),IC50 [3] [µM],inhibition (HEK293 [4]),Efficacy (HEK293 [5]) [%],further results
COC(=O)[C@@H](NC(=O)[C@H](CCC(=O)OC(C)(C)C)NC(=O)[C@H](CC(C)C)NC(=O)[C@@H]1CCCN1C(C)=O)C(C)C (Ac-PLE(OtBu)V-OMe),95,–,–,–,–,–
CC(=O)N1CCC[C@H]1C(=O)N[C@@H](CC(C)C)C(=O)N[C@@H](CCC(=O)O)C(=O)N[C@H](C(N)=O)C(C)C (Ac-PLEV-NH2),79.4,–,–,–,–,–
CC(C)C[C@H](NC(=O)[C@@H]1CCCN1C(=O)C12CC3CC(CC(C3)C1)C2)C(=O)N[C@@H](CCC(=O)OC(C)(C)C)C(=O)N[C@H](C(N)=O)C(C)C (Adamantane1carbonyl-PLE(OtBu)V-NH2),68.7,Non-Toxic,49,inactive,82.1,–
CCOC(=O)[C@@H](NC(=O)[C@H](CCC(=O)OC(C)(C)C)NC(=O)[C@H](CC(C)C)NC(=O)[C@@H]1CCCN1C(=O)C12CC3CC(CC(C3)C1)C2)C(C)C (Adamantane1carbonyl-PLE(OtBu)V-OEt),–,–,13.3,–,82.3,K [6]: 2.64 10^3/M/s; Kd [7]: 67.3 µM; K [8]: 2.17 10^2/M/s; K [9]: 1.22 10^-2/s; K [10]: 2.05 10^-2/s; Kd [11]: 9.47 µM
C#CCOC(=O)[C@@H](NC(=O)[C@H](CCC(=O)OC(C)(C)C)NC(=O)[C@H](CC(C)C)NC(=O)[C@@H]1CCCN1C(=O)C12CC3CC(CC(C3)C1)C2)C(C)C (Adamantane1carbonyl-PLE(OtBu)V-X1),–,Non-Toxic,13.8,inactive,96.6,K [6]: 1.26 10^5/M/s; Kd [7]: > 200 µM; K [8]: 2.58 10^4/M/s; ΔTm [12]: -0.15 °C; ΔTm [13]: -1.85 °C; K [9]: 1.45 10^-3/s; Activity (HEK293 [1]; filed as modulator): 5.1%; Kd [11]: 14.7 µM
CC(C)C[C@H](NC(=O)[C@@H]1CCCN1C(=O)C12CC3CC(CC(C3)C1)C2)C(=O)N[C@@H](CCC(=O)OC(C)(C)C)C(=O)N[C@H](C(=O)OC[C@@H]1CO1)C(C)C (Adamantane1carbonyl-PLE(OtBu)V-X2),–,Non-Toxic,25.1,inactive,91.4,Activity (HEK293 [1]; filed as modulator): 13.1%
CC(C)C[C@H](NC(=O)[C@@H]1CCCN1C(=O)c1ccccc1)C(=O)N[C@@H](CCC(=O)OC(C)(C)C)C(=O)N[C@H](C(N)=O)C(C)C (Bz-PLE(OtBu)V-NH2),105,–,–,–,–,–
CC(C)C[C@H](NC(=O)[C@@H]1CCCN1C(=O)OCc1ccccc1)C(=O)N[C@@H](CCC(=O)OC(C)(C)C)C(=O)N[C@H](C(=O)N1CCOCC1)C(C)C (Cbz-PLE(OtBu)V-Morpholide),72,–,–,–,–,–
CCN(CC)C(=O)[C@@H](NC(=O)[C@H](CCC(=O)OC(C)(C)C)NC(=O)[C@H](CC(C)C)NC(=O)[C@@H]1CCCN1C(=O)OCc1ccccc1)C(C)C (Cbz-PLE(OtBu)V-NEt2),92.3,–,–,–,–,–
CC(C)C[C@H](NC(=O)[C@@H]1CCCN1C(=O)OCc1ccccc1)C(=O)N[C@@H](CCC(=O)OC(C)(C)C)C(=O)N[C@H](C(N)=O)C(C)C (Cbz-PLE(OtBu)V-NH2),112,–,–,–,–,–
CC(C)C[C@H](NC(=O)[C@@H]1CCCN1C(=O)OCc1ccccc1)C(=O)N[C@@H](CCC(=O)OC(C)(C)C)C(=O)N[C@H](C(=O)NCc1ccccc1)C(C)C (Cbz-PLE(OtBu)V-NHBn),134,Non-Toxic,–,inactive,–,–
CC(C)C[C@H](NC(=O)[C@@H]1CCCN1C(=O)OCc1ccccc1)C(=O)N[C@@H](CCC(=O)OC(C)(C)C)C(=O)N[C@H](C(=O)NCCO)C(C)C (Cbz-PLE(OtBu)V-NHCH2CH2OH),118,–,–,–,–,–
CNC(=O)[C@@H](NC(=O)[C@H](CCC(=O)OC(C)(C)C)NC(=O)[C@H](CC(C)C)NC(=O)[C@@H]1CCCN1C(=O)OCc1ccccc1)C(C)C (Cbz-PLE(OtBu)V-NHMe),103,–,–,–,–,–
